{"source": "ChEMBL document CHEMBL4364322", "about": "“Protective effect of piceatannol and bioactive stilbene derivatives against hypoxia-induced toxicity in H9c2 cardiomyocytes and structural elucidation as 5-LOX inhibitors” (Eur J Med Chem, 2019)", "key": {"[1]": {"tested_on": "H9c2", "assay": "Cytoprotective activity against hypoxia-induced toxicity rat H9c2 cells assessed as increase in cell viability at 80 nM preincubated for 18 hrs followed by incubated in hypoxia for 48 hrs by MTT assay", "format": "functional", "method_in_brief": "(§1)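 10^4 H9c2 cells were seeded and grown 24 h at 37 °C. Compound (80 nM–20 µM) was added either 18 h before or just before 48 h hypoxia in a sealed humidified chamber (5% CO2, 95% N2). Viability was measured by MTT for about 2 h, with formazan dissolved in HCl/isopropanol and read at 570 nm. Results are % of corresponding control, triplicates.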"}, "[2]": {"target": "T1, Polyunsaturated fatty acid 5-lipoxygenase (Homo sapiens, UniProt P09917)", "T1 sequence (P09917 whole entry)": "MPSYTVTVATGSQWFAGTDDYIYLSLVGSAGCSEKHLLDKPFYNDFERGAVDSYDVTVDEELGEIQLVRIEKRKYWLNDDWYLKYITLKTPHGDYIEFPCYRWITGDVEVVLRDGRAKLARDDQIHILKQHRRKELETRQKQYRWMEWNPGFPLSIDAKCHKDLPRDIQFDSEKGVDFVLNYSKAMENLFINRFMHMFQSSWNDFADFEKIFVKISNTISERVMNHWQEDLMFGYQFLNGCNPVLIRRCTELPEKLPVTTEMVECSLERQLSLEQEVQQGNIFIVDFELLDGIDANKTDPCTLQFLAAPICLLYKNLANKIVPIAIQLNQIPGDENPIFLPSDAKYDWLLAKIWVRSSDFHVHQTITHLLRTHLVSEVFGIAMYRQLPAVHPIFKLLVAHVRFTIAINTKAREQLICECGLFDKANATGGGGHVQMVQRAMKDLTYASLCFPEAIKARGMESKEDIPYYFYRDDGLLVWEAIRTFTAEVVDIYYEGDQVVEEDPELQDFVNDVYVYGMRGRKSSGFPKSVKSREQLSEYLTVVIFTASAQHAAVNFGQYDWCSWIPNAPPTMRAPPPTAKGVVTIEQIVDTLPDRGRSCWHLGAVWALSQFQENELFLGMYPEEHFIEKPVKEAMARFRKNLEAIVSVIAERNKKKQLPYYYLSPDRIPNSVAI", "assay": "Inhibition of human 5-LOX expressed in Escherichia coli BL21 using arachidonic acid as substrate preincubated for 15 mins followed by substrate addition by HPLC analysis", "method_in_brief": "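Human recombinant 5-LOX was expressed in E. coli BL21 (pT3-5LO) and purified. Enzyme (0.5 µg) in PBS/EDTA was preincubated with compound 15 min at 4 °C, then warmed 30 s at 37 °C. The reaction was started with 2 mM CaCl2 plus 20 µM arachidonic acid and run 10 min at 37 °C. Products were analysed by HPLC.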"}, "[3]": {"target": "T1, Polyunsaturated fatty acid 5-lipoxygenase", "assay": "Inhibition of 5-LOX in human PMNL cells assessed as A23187-stimulated LTB4 production preincubated for 15 mins followed by A23187 addition and measured after 10 mins by HPLC analysis", "format": "cell-based", "method_in_brief": "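Human PMNL (5×10^6 in 1 ml PBS with 1 mg/ml glucose and 1 mM CaCl2) were preincubated with compound 15 min at 37 °C. 2.5 µM A23187 was added for 10 min at 37 °C, and the reaction was stopped with methanol. 5-LOX products were analysed by HPLC.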"}, "[4]": {"tested_on": "H9c2", "assay": "Cytoprotective activity against hypoxia-induced apoptosis in rat H9c2 cells assessed as early apoptotic cells at 2 uM preincubated for 18 hrs followed by incubated in hypoxia for 48 hrs by annexin V based flow cytometry", "format": "functional, cell-based", "method_in_brief": "(§2)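 H9c2 cells were pretreated 18 h at 2 µM, then grown under normoxia or hypoxia. Apoptotic cells were detected by flow cytometry with fluorescein-annexin V staining. The read-out is % annexin V-positive cells.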"}, "[5]": {"tested_on": "H9c2", "assay": "Cytoprotective activity against hypoxia-induced apoptosis in rat H9c2 cells assessed as early apoptotic cells at 2 uM preincubated for 18 hrs followed by incubated in hypoxia for 48 hrs by annexin V based flow cytometry (reference value: 60 %)", "format": "functional", "method_in_brief": "as §2"}, "[6]": {"tested_on": "H9c2", "assay": "Antioxidant activity in rat H9c2 cells assessed as reduction in hypoxia-induced lipid peroxidation by measuring TBARS level preincubated for 18 hrs followed by incubated in hypoxia for 48 hrs by spectrophotometry", "format": "functional, cell-based", "method_in_brief": "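10^4 H9c2 cells were pretreated 18 h with 80 nM or 2 µM, then held 48 h under hypoxia. Cells were lysed in modified RIPA buffer. Lysates were mixed with 20% acetic acid (pH 3.5) and 0.78% thiobarbituric acid, heated at 95 °C for 45 min, and centrifuged. A532 was read and expressed as TBARS per µg protein. Triplicate measurements, duplicate experiments.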"}, "[7]": {"tested_on": "H9c2", "assay": "Cytoprotective activity against hypoxia-induced toxicity rat H9c2 cells assessed as cell death at 20 uM incubated for 18 hrs in hypoxia measured after 48 hrs by MTT assay"}, "[8]": {"tested_on": "H9c2", "assay": "Cytoprotective activity against hypoxia-induced toxicity rat H9c2 cells assessed as increase in cell viability at 80 nM to 7 uM preincubated for 18 hrs followed by incubated in hypoxia for 48 hrs by MTT assay", "format": "functional", "method_in_brief": "as §1"}, "[9]": {"target": "T2, Polyunsaturated fatty acid 5-lipoxygenase (Homo sapiens) (UniProt P09917)", "T2 sequence (whole entry)": "T1 sequence (P09917 whole entry)", "assay": "Residual activity of human 5-LOX expressed in Escherichia coli BL21 using arachidonic acid as substrate at 10 uM preincubated for 15 mins followed by substrate addition by HPLC analysis relative to control"}, "[10]": {"tested_on": "H9c2", "assay": "Cytoprotective activity against hypoxia-induced toxicity rat H9c2 cells assessed as cell death at 20 uM preincubated for 18 hrs followed by incubated in hypoxia for 48 hrs by MTT assay"}, "[11]": {"tested_on": "H9c2", "assay": "Antioxidant activity in rat H9c2 cells assessed as reduction in hypoxia-induced NO release at 80 nM to 2 uM preincubated for 18 hrs followed by incubated in hypoxia for 48 hrs by griess assay", "format": "functional, cell-based", "method_in_brief": "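10^4 H9c2 cells were pretreated 18 h at 37 °C with 80 nM or 2 µM, then held 48 h in a hypoxic chamber. Supernatant nitrite was measured with Griess reagent (0.5% sulfanilamide, 2.5% H3PO4, 0.05% naphthylethylene diamine) for 10 min at RT. Absorbance was read at 550 nm against a sodium nitrite standard curve.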"}, "[12]": {"tested_on": "H9c2", "assay": "Cytoprotective activity against hypoxia-induced toxicity rat H9c2 cells assessed as increase in cell viability at 80 nM to 7 uM incubated for 18 hrs in hypoxia measured after 48 hrs by MTT assay", "format": "functional", "method_in_brief": "as §1"}, "[13]": {"tested_on": "H9c2", "assay": "Antioxidant activity in rat H9c2 cells assessed as increase in hypoxia-induced reduction of MnSOD expression at 2 uM preincubated for 18 hrs followed by incubated in hypoxia for 48 hrs by Western blot analysis", "format": "functional, cell-based", "method_in_brief": "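H9c2 cells were pretreated 18 h at 80 nM or 2 µM, then held 48 h under hypoxia. Lysates were made in RIPA buffer with protease inhibitors and DTT, and 80 µg protein was run on 12% SDS-PAGE. Blots were probed overnight at 4 °C with anti-MnSOD, with GAPDH as internal standard. Detection was by ECL and bands were quantified by densitometry.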"}, "[14]": {"tested_on": "H9c2", "assay": "Antioxidant activity in rat H9c2 cells assessed as hypoxia-induced RO production at 2 uM preincubated for 18 hrs followed by incubated in hypoxia for 48 hrs by DCFH-DA staining-based flow cytometric analysis( Rvb = 45 %)", "format": "functional"}}, "note": "The source made the active and inactive calls. The rule behind the calls is not given here."}
{"smiles": "COc1cc(/C=C/c2ccc(O)c(OC)c2)cc(OC)c1", "values": [{"measurement": "Activity", "setting": "[1]", "result": "25 - 35%"}, {"measurement": "IC50", "setting": "[2]", "result": 780, "unit": "nM"}, {"measurement": "IC50", "setting": "[3]", "result": 70, "unit": "nM"}]}
{"smiles": "CC(c1cc2ccccc2s1)N(O)C(N)=O", "note": "(configuration not stated)", "values": [{"measurement": "Activity", "setting": "[4]", "result": "inactive"}]}
{"smiles": "COc1cc(/C=C/c2ccc(O)c(O)c2)cc(OC)c1", "values": [{"measurement": "Activity", "setting": "[1]", "result": "25 - 35%"}, {"measurement": "IC50", "setting": "[2]", "result": 320, "unit": "nM"}, {"measurement": "IC50", "setting": "[3]", "result": 50, "unit": "nM"}]}
{"smiles": "COc1cc(/C=C/c2ccc(O)cc2)cc(OC)c1", "note": "[PTEROSTILBENE]", "values": [{"measurement": "Activity", "setting": "[5]", "result": 25, "unit": "%"}, {"measurement": "Activity", "setting": "[1]", "result": "25 - 35%"}, {"measurement": "IC50", "setting": "[2]", "result": 3910, "unit": "nM"}, {"measurement": "IC50", "setting": "[3]", "result": 530, "unit": "nM"}]}
{"smiles": "COc1ccc(/C=C/c2cc(OC)cc(OC)c2)cc1", "note": "[TRISMETHOXYRESVERATROL]", "values": [{"measurement": "Activity", "setting": "[1]", "result": "25 - 35%"}, {"measurement": "IC50", "setting": "[2]", "result": 3620, "unit": "nM"}, {"measurement": "IC50", "setting": "[3]", "result": 760, "unit": "nM"}]}
{"smiles": "Oc1ccc(/C=C/c2cc(O)cc(O)c2)cc1", "note": "[RESVERATROL]", "values": [{"measurement": "Activity", "setting": "[6]", "result": "Dose-dependent effect"}, {"measurement": "cell death", "setting": "[7]", "result": 80, "unit": "%"}, {"measurement": "Activity", "setting": "[8]", "result": 95, "unit": "%"}, {"measurement": "residual activity", "setting": "[9]", "result": 63.4, "unit": "%"}, {"measurement": "cell death", "setting": "[10]", "result": 80, "unit": "%"}, {"measurement": "Activity", "setting": "[11]", "result": "Active"}, {"measurement": "Activity", "setting": "[12]", "result": 95, "unit": "%"}, {"measurement": "Activity", "setting": "[13]", "result": "Active"}, {"measurement": "IC50", "setting": "[3]", "result": 4900, "unit": "nM"}]}
{"smiles": "COc1cc(/C=C/c2ccc(OC)c(O)c2)cc(OC)c1", "values": [{"measurement": "Activity", "setting": "[1]", "result": "25 - 35%"}, {"measurement": "IC50", "setting": "[2]", "result": 5490, "unit": "nM"}, {"measurement": "IC50", "setting": "[3]", "result": 5480, "unit": "nM"}]}
{"smiles": "Oc1cc(O)cc(/C=C/c2ccc(O)c(O)c2)c1", "note": "[PICEATANNOL]", "values": [{"measurement": "Activity", "setting": "[6]", "result": "Dose-dependent effect"}, {"measurement": "cell death", "setting": "[7]", "result": 80, "unit": "%"}, {"measurement": "Activity", "setting": "[8]", "result": "Active"}, {"measurement": "Activity", "setting": "[14]", "result": 38, "unit": "%"}, {"measurement": "cell death", "setting": "[10]", "result": 80, "unit": "%"}, {"measurement": "Activity", "setting": "[4]", "result": "inactive"}, {"measurement": "Activity", "setting": "[11]", "result": "Active"}, {"measurement": "IC50", "setting": "[2]", "result": 1100, "unit": "nM"}, {"measurement": "Activity", "setting": "[12]", "result": "Active"}, {"measurement": "Activity", "setting": "[13]", "result": "Active"}, {"measurement": "IC50", "setting": "[3]", "result": 240, "unit": "nM"}]}
